Data reported in ChEMBL document CHEMBL4033788, “Novel Ligustrazine-Based Analogs of Piperlongumine Potently Suppress Proliferation and Metastasis of Colorectal Cancer Cells in Vitro and in Vivo” (J Med Chem, 2018).
Values after ≈ are worked out from the molar mass of the structure shown.

Columns and labels:
[1] = Aqueous solubility of compound by HPLC analysis; type: physicochemical; conditions: water
Summary of the method: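 Compound shaken in pure water or 50 mM phosphate buffer pH 7.4 at 20 °C, then centrifuged. Supernatant assayed by C18 HPLC (acetonitrile–water 60/40, 1.0 mL/min, 254 nm). Triplicate.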

[2] = Solubility of compound in phosphate buffer at pH 7.4 after 8 hrs by HPLC analysis; type: physicochemical
Summary of the method: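 Compound was shaken in 50 mM phosphate buffer (pH 7.4) at 20 °C, centrifuged, and the supernatant analysed by HPLC. Conditions were a C18 column, acetonitrile–water 60/40 (v/v) at 1.0 mL/min, with detection at 254 nm. Run in triplicate.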

U-87 MG [3] = assay: Antiproliferative activity against human U87MG cells after 72 hrs by MTT assay; type: functional, cell-based, U-87MG ATCC
Summary of the method: (§1)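 Cells grown in RPMI 1640 with 10% FBS in 96-well plates overnight, then exposed to test agents in triplicate for 72 h. MTT (5 mg/mL stock) added for the last 4 h, formazan dissolved in DMSO, absorbance read at 570 nm. Inhibition = (1 − OD treated/OD control) × 100%.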

HCT-116 [4] = assay: Antiproliferative activity against human HCT116 cells after 72 hrs by MTT assay; type: functional, cell-based; conditions: HCT-116, 72 h; summary of the method: as §1
A549 [5] = assay: Antiproliferative activity against human A549 cells after 72 hrs by MTT assay; type: functional, cell-based; conditions: A549, 72 h
K562 [6] = assay: Antiproliferative activity against human K562 cells after 72 hrs by MTT assay; type: functional, cell-based; conditions: K562, 72 h; summary of the method: as §1
[7] = Drug level in DMSO treated with (E)-3-Chloro-1-(3-(3,5,6-trimethylpyrazin-2-yl)acryloyl)-5,6-dihydropyridin-2(1H)-one at 5 mg up to 8 hrs in presence of methyl thioglycolate by 1H NMR analysis
U-87 MG [8] = assay: Antiproliferative activity against human U87MG cells after 72 hrs in presence of piperlongumine by MTT assay; type: functional, cell-based, U-87MG ATCC; summary of the method: as §1
HCT-116 [9] = assay: Antiproliferative activity against human HCT116 cells after 72 hrs in presence of piperlongumine by MTT assay; type: functional, cell-based; conditions: HCT-116, 72 h; summary of the method: as §1
A549 [10] = assay: Antiproliferative activity against human A549 cells after 72 hrs in presence of piperlongumine by MTT assay; type: functional, cell-based; conditions: A549, 72 h; summary of the method: as §1
K562 [11] = assay: Antiproliferative activity against human K562 cells after 72 hrs in presence of piperlongumine by MTT assay; type: functional, cell-based; conditions: K562, 72 h; summary of the method: as §1

| SMILES | solubility [1] [µg/mL] | solubility at 8 h [2] [µg/mL] | IC50 (U-87 MG [3]) [µM] | IC50 (HCT-116 [4]) [µM] | IC50 (A549 [5]) [µM] | IC50 (K562 [6]) [µM] | Drug metabolism [7] | IC50 (U-87 MG [8]) [µM] | IC50 (HCT-116 [9]) [µM] | IC50 (A549 [10]) [µM] | IC50 (K562 [11]) [µM] |
| --- | --- | --- | --- | --- | --- | --- | --- | --- | --- | --- | --- |
| Cc1nc(C)c(/C=C/C(=O)N2CCC=C(Br)C2=O)nc1C | 20.2 (≈ 57.6 µM) | 67.3 (≈ 192 µM) | 4.28 | 0.46 | 2.48 | 0.48 |  |  |  |  |  |
| Cc1nc(C)c(/C=C/C(=O)N2CCC=CC2=O)nc1C | 42.6 (≈ 157 µM) | 328 (≈ 1210 µM) | 8.73 | 1.67 | 4.86 | 1.13 |  |  |  |  |  |
| Cc1nc(C)c(/C=C/C(=O)N2CCCCC2=O)nc1C |  |  | > 50 | > 50 | > 50 | > 50 |  |  |  |  |  |
| COC(=O)CSC1CCN(C(=O)/C=C/c2nc(C)c(C)nc2C)C(=O)C1Cl (configuration not stated) |  |  |  |  |  |  | Metabolite detected |  |  |  |  |
| Cc1nc(C)c(/C=C/C(=O)N2CCC=C(I)C2=O)nc1C | 14.5 (≈ 36.5 µM) | 49.9 (≈ 125 µM) | 7.26 | 0.76 | 3.19 | 0.64 |  |  |  |  |  |
| Cc1nc(C)c(C)nc1C [LIGUSTRAZINE] |  |  |  |  |  |  |  | 16.1 | 8.17 | 15.2 | 5.09 |
